Measured values published in article PMC7439261 (ACS Omega, 2020).
Values after ≈ are worked out from the molar mass of the structure shown. Read-outs that look alike come from different tables or passages of the source.

Experiments:
H. pylori ATCC 43504 [1] = experiment: Time-killing assay; assay type: cell-based, Helicobacter pylori
Summary of the method: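 H. pylori ATCC 43504 in 10% NBS-supplemented Brucella broth in 96-well plates, by broth microdilution. Inoculum suspension 5×10^6 CFU/mL; DMSO final ≤2.5%. Test compound was used at concentrations from MIC to MBC, alongside an untreated control. Viability was counted by plate colony count at 0, 6, 12, 18, 24, 36 and 48 h.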

[2] = Sulforhodamine cytotoxicity assay, MCF7; assay type: cell-based; conditions: human, MCF7 cells
Summary of the method: (§1)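 Cells were grown in EMEM with 10% FBS, 2 mM L-glutamine, 20 mM HEPES and antibiotics at 37 °C, 5% CO2. Passages were 4–20 for HeLa, MCF7 and Jurkat, and 2–5 for fibroblasts. Seeding per well for 24 h: HeLa 5×10^3, MCF7 and fibroblast 10^4, Jurkat 5×10^4. Test compound (0–200 mg/L, in DMSO) was added for 48 h. Cells were fixed with cold TCA, stained with 0.2% SRB, solubilised in 10 mM Tris and read at 492 nm. Camptothecin was the positive control. Triplicates, three independent experiments.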

H. pylori OX.63 = experiment: Broth dilution bioassay MIC/MBC, OX.63; assay type: cell-based, Helicobacter pylori; conditions: for MIC: H. pylori OX.63, broth dilution, 48 h; for MBC: OX.63, 72 h
H. pylori OX.83 = experiment: Broth dilution bioassay MIC/MBC, OX.83; assay type: cell-based, Helicobacter pylori; conditions: for MIC: H. pylori OX.83, broth dilution, 48 h; for MBC: OX.83, 72 h
H. pylori OX.67 = experiment: Broth dilution bioassay MIC/MBC, OX.67; assay type: cell-based, Helicobacter pylori; conditions: for MIC: H. pylori OX.67, broth dilution, 48 h; for MBC: OX.67, 72 h
H. pylori OX.22 = experiment: Broth dilution bioassay MIC/MBC, OX.22; assay type: cell-based; conditions: Helicobacter pylori; for MIC: OX.22, 48 h; for MBC: OX.22, 72 h
[3] = Sulforhodamine cytotoxicity assay, text summary over four cell lines; assay type: cell-based; conditions: human
Summary of the method: as §1

[4] = tested on: H. pylori ATCC 43504 biofilm formation; experiment: Biofilm formation inhibitory assay; assay type: cell-based, Helicobacter pylori; conditions: at test concentrations (sub-MICs), 48 h
[5] = Sulforhodamine cytotoxicity assay, HeLa; assay type: cell-based; conditions: human, HeLa cells
Summary of the method: as §1

H. pylori ATCC 51932 = experiment: Broth dilution bioassay MIC/MBC, ATCC 51932; assay type: cell-based; conditions: Helicobacter pylori; for MIC: ATCC51932, 48 h; for MBC: ATCC51932, 72 h
[6] = Sulforhodamine cytotoxicity assay, Jurkat; assay type: cell-based; conditions: human, Jurkat cells
Summary of the method: as §1

H. pylori ATCC 43504 [7] = experiment: Effect on morphology; assay type: cell-based, Helicobacter pylori
[8] = Sulforhodamine cytotoxicity assay, fibroblast; assay type: cell-based; conditions: human, fibroblast cells derived from human foreskins
Summary of the method: as §1

H. pylori ATCC 43504 [9] = experiment: Broth dilution bioassay MIC/MBC, ATCC 43504; assay type: cell-based; conditions: Helicobacter pylori; for MIC: ATCC43504, 48 h; for MBC: ATCC43504, 72 h
[10] = target: H. pylori ATCC 43504 urease (Helicobacter pylori, UniProt P69996); experiment: Urease inhibition, salicylate-hypochlorite method; assay type: biochemical; conditions: for slope ± SE: slope of dose-response curve of percentage of urease inhibition
Summary of the method: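 Crude H. pylori ATCC 43504 urease, 0.25 μg (0.04 U), in EDTA–sodium phosphate buffer pH 7.3, was preincubated with test compound at 37 °C for 90 min at 50 rpm. Urea solution (10 mM, as added) was then incubated for 30 min. Ammonia was measured by the salicylate–nitroprusside/alkaline hypochlorite method at 625 nm. Thiourea was the reference inhibitor. IC50 is molar. Triplicates, three independent experiments.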

[11] = tested on: test strains of H. pylori; experiment: Broth dilution bioassay MIC/MBC, text summary over test strains; assay type: cell-based; conditions: Helicobacter pylori
H. pylori OX.64 = experiment: Broth dilution bioassay MIC/MBC, OX.64; assay type: cell-based, Helicobacter pylori; conditions: for MIC: H. pylori OX.64, broth dilution, 48 h; for MBC: OX.64, 72 h
[12] = Helicobacter pylori, OX.63, 48 h
[13] = Helicobacter pylori, OX.83, 48 h
[14] = Helicobacter pylori, OX.67, 48 h
[15] = Helicobacter pylori, OX.64, 48 h

Chain of H. pylori ATCC 43504 urease (P69996 whole entry): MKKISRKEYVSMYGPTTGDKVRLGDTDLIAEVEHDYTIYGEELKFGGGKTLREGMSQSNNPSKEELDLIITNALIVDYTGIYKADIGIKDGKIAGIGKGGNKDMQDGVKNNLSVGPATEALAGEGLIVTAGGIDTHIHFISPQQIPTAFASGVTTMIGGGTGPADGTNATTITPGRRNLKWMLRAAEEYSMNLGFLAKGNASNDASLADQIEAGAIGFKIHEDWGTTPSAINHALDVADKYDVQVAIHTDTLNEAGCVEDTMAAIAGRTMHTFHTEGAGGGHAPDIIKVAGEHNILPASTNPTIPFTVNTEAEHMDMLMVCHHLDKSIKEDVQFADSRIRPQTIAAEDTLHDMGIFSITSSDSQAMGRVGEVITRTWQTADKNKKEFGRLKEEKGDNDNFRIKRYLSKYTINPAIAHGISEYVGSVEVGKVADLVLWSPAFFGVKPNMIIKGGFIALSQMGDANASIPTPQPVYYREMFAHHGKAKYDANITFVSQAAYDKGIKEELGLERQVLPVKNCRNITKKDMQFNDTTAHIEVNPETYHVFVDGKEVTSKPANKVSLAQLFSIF
Chain of H. pylori ATCC 43504 urease (P14916 whole entry partner): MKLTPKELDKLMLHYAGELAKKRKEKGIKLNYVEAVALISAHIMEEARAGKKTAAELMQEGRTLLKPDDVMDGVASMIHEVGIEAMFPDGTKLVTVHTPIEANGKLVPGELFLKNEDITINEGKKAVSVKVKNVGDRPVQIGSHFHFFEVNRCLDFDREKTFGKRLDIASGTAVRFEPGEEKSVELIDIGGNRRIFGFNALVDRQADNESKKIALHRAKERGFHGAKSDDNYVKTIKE

Structure (SMILES)	MIC (H. pylori OX.63; [12]) [µg/mL]	MBC (H. pylori OX.63; Helicobacter pylori) [µg/mL]	MIC (H. pylori OX.83; [13]) [µg/mL]	MBC (H. pylori OX.83; Helicobacter pylori) [µg/mL]	MIC (H. pylori OX.67; [14]) [µg/mL]	MBC (H. pylori OX.67; Helicobacter pylori) [µg/mL]	MIC (H. pylori OX.22) [µg/mL]	MBC (H. pylori OX.22) [µg/mL]	MIC (H. pylori ATCC 51932) [µg/mL]	MBC (H. pylori ATCC 51932) [µg/mL]	MIC (H. pylori ATCC 43504 [9]) [µg/mL]	MBC (H. pylori ATCC 43504 [9]) [µg/mL]	slope ± SE [10]	MIC (H. pylori OX.64; [15]) [µg/mL]	MBC (H. pylori OX.64; Helicobacter pylori) [µg/mL]	other results
O=C(O)c1ccc(O)c(O)c1 [PCA, protocatechuic acid]	250 (≈ 1620 µM)	1500 (≈ 9730 µM)	250 (≈ 1620 µM)	1500 (≈ 9730 µM)	250 (≈ 1620 µM)	1500 (≈ 9730 µM)	250 (≈ 1620 µM)	1500 (≈ 9730 µM)	250 (≈ 1620 µM)	1500 (≈ 9730 µM)	250 (≈ 1620 µM)	1500 (≈ 9730 µM)	2.00 ± 0.075	250 (≈ 1620 µM)	1500 (≈ 9730 µM)	reduction of viability (H. pylori ATCC 43504 [1]; at the MIC, 36 h): ~2 log10; reduction of viability (H. pylori ATCC 43504 [1]; four times the MIC, 48 h): ~6 log10; CC50 at 48 h [2]: > 200 µg/mL; CC50 at 48 h [3]: > 200 µg/mL; antibiofilm activity [4]: did not show antibiofilm activity; CC50 at 48 h [5]: > 200 µg/mL; CC50 at 48 h [6]: > 200 µg/mL; conversion to the coccoid form (H. pylori ATCC 43504 [7]; 500 mg/L): not significantly different from that in the control group; conversion to the coccoid form (H. pylori ATCC 43504 [7]; 1000 mg/L): 12%; CC50 at 48 h [8]: > 200 µg/mL; IC50 [10]: 486 µM; MIC ([11]; ATCC51932): 250 µg/mL (≈ 1620 µM)
CC1(C)S[C@@H]2[C@H](NC(=O)[C@H](N)c3ccc(O)cc3)C(=O)N2[C@H]1C(=O)O [amoxicillin]	0.063 (≈ 0.172 µM)	0.25 (≈ 0.684 µM)	0.063 (≈ 0.172 µM)	0.25 (≈ 0.684 µM)	0.031 (≈ 0.0848 µM)	0.125 (≈ 0.342 µM)	0.063 (≈ 0.172 µM)	0.25 (≈ 0.684 µM)	0.063 (≈ 0.172 µM)	0.125 (≈ 0.342 µM)	0.031 (≈ 0.0848 µM)	0.063 (≈ 0.172 µM)		0.031 (≈ 0.0848 µM)	0.125 (≈ 0.342 µM)	
CC[C@H]1OC(=O)[C@H](C)[C@@H](O[C@H]2C[C@@](C)(OC)[C@@H](O)[C@H](C)O2)[C@H](C)[C@@H](O[C@@H]2O[C@H](C)C[C@H](N(C)C)[C@H]2O)[C@](C)(O)C[C@@H](C)CN(C)[C@H](C)[C@@H](O)[C@]1(C)O [azithromycin]	32 to 64 (≈ 42.7 to 85.4 µM)	128 (≈ 171 µM)	64 (≈ 85.4 µM)	128 (≈ 171 µM)	64 (≈ 85.4 µM)	128 (≈ 171 µM)	0.5 (≈ 0.668 µM)	1 (≈ 1.34 µM)	0.5 (≈ 0.668 µM)	1 (≈ 1.34 µM)	0.5 (≈ 0.668 µM)	1 (≈ 1.34 µM)		16 to 32 (≈ 21.4 to 42.7 µM)	128 (≈ 171 µM)	MIC (H. pylori OX.63): 32 µg/mL (≈ 42.7 µM); MIC (H. pylori OX.83): 32 µg/mL (≈ 42.7 µM); MIC (H. pylori OX.67): 32 µg/mL (≈ 42.7 µM); MIC [11]: 16 to 32 µg/mL (≈ 21.4 to 42.7 µM); MIC (H. pylori OX.64): 16 µg/mL (≈ 21.4 µM)
NC(N)=S [thiourea, reference compound]													1.79 ± 0.093			IC50 ([10]; read-out: IC50 (95% CL), urease crude, preincubation 90 min, pH 7.3): 573 µM
CC[C@H]1OC(=O)[C@H](C)[C@@H](O[C@H]2C[C@@](C)(OC)[C@@H](O)[C@H](C)O2)[C@H](C)[C@@H](O[C@@H]2O[C@H](C)C[C@H](N(C)C)[C@H]2O)[C@](C)(O)C[C@@H](C)C(=O)[C@H](C)[C@@H](O)[C@]1(C)O [erythromycin]		128 (≈ 174 µM)	64 (≈ 87.2 µM)	128 (≈ 174 µM)	64 (≈ 87.2 µM)	128 (≈ 174 µM)		128 (≈ 174 µM)	0.063 (≈ 0.0858 µM)	0.125 (≈ 0.17 µM)	0.063 (≈ 0.0858 µM)	0.125 (≈ 0.17 µM)		16 to 32 (≈ 21.8 to 43.6 µM)	128 (≈ 174 µM)	
